The values below come from PubChem BioAssay.

SMILES strings stand for the structures. The list shows a part of the results. Results filed as inconclusive are left out. Active and inactive are the calls of the source.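 How the source made its calls, unless noted: active means thallium flux slope above the same plate's solvent-only control mean plus 3 SD; inconclusive means the two replicate wells disagree; inactive means no significant difference from solvent-only control wells.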

Sequence of Voltage-gated potassium channel subunit beta-2 (Rattus norvegicus) (P62483 whole entry, looked up): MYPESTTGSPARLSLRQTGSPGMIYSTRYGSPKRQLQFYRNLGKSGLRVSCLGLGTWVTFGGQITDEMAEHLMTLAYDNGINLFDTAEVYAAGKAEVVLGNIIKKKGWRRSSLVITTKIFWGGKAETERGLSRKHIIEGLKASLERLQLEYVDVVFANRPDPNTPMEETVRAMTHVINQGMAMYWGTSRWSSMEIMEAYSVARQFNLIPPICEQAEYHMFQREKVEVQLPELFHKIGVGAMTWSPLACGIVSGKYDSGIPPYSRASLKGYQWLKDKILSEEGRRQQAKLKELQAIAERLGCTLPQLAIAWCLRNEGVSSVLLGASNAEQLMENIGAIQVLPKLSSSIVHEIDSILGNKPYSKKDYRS

Tested on in one assay: not listed separately
Put plainly: inhibitors of TNFa-induced NFkB p65 translocation, primary screen, imaging, HUVEC, MLSMR starter and 10KST1 sets (AID 438;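 active means inhibition above 20% together with a positive visual image hit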;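 further: compound added about 3h40 before a 20 min TNFalpha stimulation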;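 on inhibition: signal is the nuclear over cytoplasmic p65 intensity ratio per well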). The settings on record: HUVEC TNFa-induced p65 nuclear translocation; cell count: measured here: nuclei count (cytotoxicity indicator), at 2.08 µM; inhibition: at 2 µM, stronger effect = higher value, 0% TNFa-plus-vehicle, 100% no-TNFa wells.
As for `COc1ccccc1-n1cnc2cc(NS(=O)(=O)c3ccccc3)ccc21`, the cell count was 720 and the inhibition was -12.5% (inactive).

Take `O=c1c2ccccc2[nH]c(=S)n1CCN1CCC(=C(c2ccc(F)cc2)c2ccc(F)cc2)CC1`: the inhibition is -12.2% (inactive) and the cell count came out at 603.

For the molecule `O=C(C1CCN(c2nnc(-n3cccc3)s2)CC1)N1CCc2ccccc2C1`, the cell count was 479 and the inhibition is -5% (inactive).

Tested on in the next assay: not listed separately
Kind of assay: reduction of polyQ htt aggregates in cells – imaging, exon1htt(103Q)mCFP cells, high-content imaging, primary screen (AID 483;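 active means visual image review flags a hit and inhibition of aggregation exceeds 20%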;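 further: compound exposure lasted 3 days before fixation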;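 on nuclei count: percent of the per-plate median nuclei count of sample wells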). To be noted: exon1htt(103Q)mCFP cell line, aggregate imaging, at 2 µM; inhibition of aggregation: stronger effect = higher value; nuclei count: measured here: cell count, toxicity.
For `COc1ccccc1-n1cnc2cc(NS(=O)(=O)c3ccccc3)ccc21`, the inhibition of aggregation was 1.2% (inactive) and the nuclei count turned out to be 90.2%.

Turning to `O=c1c2ccccc2[nH]c(=S)n1CCN1CCC(=C(c2ccc(F)cc2)c2ccc(F)cc2)CC1`, the inhibition of aggregation was 12% (inactive) and the nuclei count is 92.5%.

Consider `O=C(C1CCN(c2nnc(-n3cccc3)s2)CC1)N1CCc2ccccc2C1`, for which the nuclei count was found to be 65.3% and the inhibition of aggregation is -15.5% (inactive).

Tested on in another assay: not listed separately
Kind of assay: endothelial E-selectin expression blockers – imaging, HUVEC, immunofluorescence, MLSMR starter and 10KST1 sets, primary screen (AID 487;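 active means visually confirmed hit in the image check and inhibition above 20%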;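 on inhibition: signal is fraction of cell area covered by stained E-selectin grains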;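 on nuclei count: 100% = median nuclei count of all wells on the same plate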). The settings on record: HUVEC TNFalpha-induced E-selectin immunofluorescence imaging, at 2 µM; inhibition: stronger effect = higher value; nuclei count: measured here: cell number, toxicity.
Consider `COc1ccccc1-n1cnc2cc(NS(=O)(=O)c3ccccc3)ccc21`, for which the inhibition was -14.6% (inactive) and the nuclei count worked out at 108%.

In the case of `O=c1c2ccccc2[nH]c(=S)n1CCN1CCC(=C(c2ccc(F)cc2)c2ccc(F)cc2)CC1`, the nuclei count worked out at 132% and the inhibition is -105% (inactive).

On to `O=C(C1CCN(c2nnc(-n3cccc3)s2)CC1)N1CCc2ccccc2C1`, for which the nuclei count is 104% and the inhibition is -9.9% (inactive).

A further assay addresses Voltage-gated potassium channel subunit beta-2 (Rattus norvegicus) (UniProt P62483). Kind of assay: inhibitors of rat Kvbeta2 reductase activity – biochemical, NADPH fluorescence, primary screen (AID 622;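 active means fluorescence slope higher than the sample average by over 3 SD, cut at about -0.22 in these data, passing the limit was not always enough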;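 further: slope of raw intensity against log time taken from 70 to 1610 s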). The settings on record: recombinant KvBeta, 4-cyanobenzaldehyde reduction, at 10 µM, stronger effect = higher value.
Turning to `COc1ccccc1-n1cnc2cc(NS(=O)(=O)c3ccccc3)ccc21`, the fluorescence slope is -0.46 (inactive).

Regarding `O=c1c2ccccc2[nH]c(=S)n1CCN1CCC(=C(c2ccc(F)cc2)c2ccc(F)cc2)CC1`, the fluorescence slope is -0.452 (inactive).

`O=C(C1CCN(c2nnc(-n3cccc3)s2)CC1)N1CCc2ccccc2C1`: the fluorescence slope is -0.605 (inactive).

The next assay shares this target. Put plainly: enhancers of rat Kvbeta2 NADPH turnover – biochemical, NADPH fluorescence, primary screen (AID 623;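 active means NADPH fluorescence slope more negative than the mean of all samples by about 3 SD, 99.7% confidence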;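 further: fluorescence intensity change per second fitted from 20 to 320 s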). To be noted: Recombinant KvBeta, NADPH fluorescence decrease slope, 10 min; at 10 µM; stronger effect = lower value.
On to `COc1ccccc1-n1cnc2cc(NS(=O)(=O)c3ccccc3)ccc21`, for which the NADPH fluorescence slope was -1.9e-05 (inactive).

With `O=c1c2ccccc2[nH]c(=S)n1CCN1CCC(=C(c2ccc(F)cc2)c2ccc(F)cc2)CC1`, the NADPH fluorescence slope was -0.000101 (inactive).

In the case of `O=C(C1CCN(c2nnc(-n3cccc3)s2)CC1)N1CCc2ccccc2C1`, the NADPH fluorescence slope is -3.9e-05 (inactive).

In the next assay the target is Alpha-2C adrenergic receptor (Homo sapiens) (UniProt P18825). Kind of assay: compounds altering alpha2C-coupled GIRK flux – cell-based, HEK293 alpha2C/GIRK1/2, thallium flux, primary screen (AID 624;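 active means fluorescence slope after compound addition differing from the mean of all screened samples at 99.7% confidence, in either direction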;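 further: slope of fluorescence ratio to pre-addition baseline per second over 15 to 24 s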). To be noted: thallium flux BTC fluorescence, at 10 µM, actives lie on both sides.
Sequence of Alpha-2C adrenergic receptor (Homo sapiens) (P18825 whole entry, looked up): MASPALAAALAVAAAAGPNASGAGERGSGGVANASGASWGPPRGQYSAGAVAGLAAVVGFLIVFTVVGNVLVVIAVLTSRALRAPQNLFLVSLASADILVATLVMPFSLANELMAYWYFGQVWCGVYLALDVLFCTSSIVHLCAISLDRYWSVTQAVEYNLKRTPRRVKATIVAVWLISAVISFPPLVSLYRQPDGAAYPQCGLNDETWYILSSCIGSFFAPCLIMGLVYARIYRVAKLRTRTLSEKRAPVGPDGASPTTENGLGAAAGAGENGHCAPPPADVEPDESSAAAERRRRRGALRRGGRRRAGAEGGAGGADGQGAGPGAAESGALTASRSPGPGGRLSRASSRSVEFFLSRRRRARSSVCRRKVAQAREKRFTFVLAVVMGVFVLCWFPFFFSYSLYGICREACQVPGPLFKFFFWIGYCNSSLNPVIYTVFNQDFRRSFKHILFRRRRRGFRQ
Consider `COc1ccccc1-n1cnc2cc(NS(=O)(=O)c3ccccc3)ccc21`, for which the slope was 0.00351 (inactive).

Take `O=c1c2ccccc2[nH]c(=S)n1CCN1CCC(=C(c2ccc(F)cc2)c2ccc(F)cc2)CC1`: the slope was 0.00649 (inactive).

Consider `O=C(C1CCN(c2nnc(-n3cccc3)s2)CC1)N1CCc2ccccc2C1`, for which the slope was 0.00552 (inactive).

For the next assay, the target named is Solute carrier family 12 member 5 (Homo sapiens) (UniProt Q9H2X9). Kind of assay: retest of KCC2 transport modulators without sodium – cell-based, HEK293 KCC2, thallium flux, secondary assay, confirmation (AID 1713). To be noted: FluoZin2 fluorescence, at 10 µM, stronger effect = higher value. The essentials: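 System: HEK cells expressing human KCC2 cotransporter; Buffer or medium: Na-free NMDG-Cl buffer; Also added: thallium sulfate stimulus buffer at pH 7.3; Dosing: 10 µM single dose, 0.1% DMSO; Timing: 48 min dye loading; Measured by: kinetic FluoZin2 fluorescence at 1 Hz, ex 480/em 540 nm; Read-out: baseline-normalized fluorescence slope, 10–20 s post-Tl+.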
Sequence of Solute carrier family 12 member 5 (Homo sapiens) (Q9H2X9 whole entry, looked up): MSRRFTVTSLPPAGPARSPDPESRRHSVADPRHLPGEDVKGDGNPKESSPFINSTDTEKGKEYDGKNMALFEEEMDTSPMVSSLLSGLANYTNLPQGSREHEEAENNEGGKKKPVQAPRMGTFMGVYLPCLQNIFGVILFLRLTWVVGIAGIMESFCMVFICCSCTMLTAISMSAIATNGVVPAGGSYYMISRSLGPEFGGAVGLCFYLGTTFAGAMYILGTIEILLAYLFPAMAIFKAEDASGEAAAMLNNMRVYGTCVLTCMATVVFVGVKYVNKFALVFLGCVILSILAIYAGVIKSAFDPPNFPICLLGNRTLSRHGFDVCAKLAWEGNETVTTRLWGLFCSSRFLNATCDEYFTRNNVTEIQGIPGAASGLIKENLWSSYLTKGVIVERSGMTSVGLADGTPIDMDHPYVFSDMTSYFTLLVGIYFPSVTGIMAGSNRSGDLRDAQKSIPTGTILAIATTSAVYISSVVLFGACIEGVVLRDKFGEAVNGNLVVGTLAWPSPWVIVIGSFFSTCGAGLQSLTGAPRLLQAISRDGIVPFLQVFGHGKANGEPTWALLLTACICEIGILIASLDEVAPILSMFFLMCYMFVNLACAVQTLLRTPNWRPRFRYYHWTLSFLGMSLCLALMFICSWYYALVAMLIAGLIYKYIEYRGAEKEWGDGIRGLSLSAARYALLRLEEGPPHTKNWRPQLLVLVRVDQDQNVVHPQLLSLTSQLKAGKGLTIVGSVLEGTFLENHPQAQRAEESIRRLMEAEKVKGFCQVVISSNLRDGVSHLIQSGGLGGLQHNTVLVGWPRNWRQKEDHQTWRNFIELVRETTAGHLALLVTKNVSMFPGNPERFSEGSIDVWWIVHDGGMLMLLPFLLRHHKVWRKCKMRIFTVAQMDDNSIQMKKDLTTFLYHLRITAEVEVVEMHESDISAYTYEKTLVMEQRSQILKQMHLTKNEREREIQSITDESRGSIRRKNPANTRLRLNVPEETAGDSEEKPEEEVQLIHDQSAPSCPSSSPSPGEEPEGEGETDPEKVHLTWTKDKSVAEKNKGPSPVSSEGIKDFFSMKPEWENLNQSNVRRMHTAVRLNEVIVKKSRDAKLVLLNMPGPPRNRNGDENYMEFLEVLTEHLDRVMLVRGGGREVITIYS
`Cc1cc(C(=O)NNC(=S)Nc2ccccc2C)cs1`: the normalised thallium flux (F/F0 slope) is 0.00983 (inactive).

Take `O=C(N/N=C/c1ccc(Br)o1)c1cncc(Br)c1`: the normalised thallium flux (F/F0 slope) is 0.0115 (active).

With `O=C(Cc1csc(Nc2nc(=S)[nH]c3ccccc23)n1)NCCCN1CCN(c2cccc(Cl)c2)CC1`, the normalised thallium flux (F/F0 slope) was 0.0134 (active).

Turning to `COc1cc(OC)cc(C(=O)NCCSCc2ccco2)c1`, the normalised thallium flux (F/F0 slope) was 0.00951 (inactive).

For `O=S(=O)(c1cccc(S(=O)(=O)N2CCC(n3nnc4ccccc43)CC2)c1)N1CCCCC1`, the normalised thallium flux (F/F0 slope) is 0.00996 (inactive).

Consider `COC(=O)c1sc(NC(=S)NC(=O)c2ccc(C)cc2)nc1C`, for which the normalised thallium flux (F/F0 slope) was 0.0256 (active).

With `O=C(CNCc1cccs1)Nc1cc(S(=O)(=O)N2CCCC2)ccc1Cl`, the normalised thallium flux (F/F0 slope) was 0.00507 (inactive).

Consider `CC1Cc2ccccc2N1C(=O)CSc1nc2ccccc2o1` (stereo unspecified), for which the normalised thallium flux (F/F0 slope) is 0.00599 (inactive).

Take `Oc1c(Cl)cc(Cl)c(Cl)c1Cc1c(O)c(Cl)cc(Cl)c1Cl`: the normalised thallium flux (F/F0 slope) was 0.0104 (inactive).

With `Cc1ccccc1NC(=S)NNC(=O)c1cccc(Br)c1`, the normalised thallium flux (F/F0 slope) was 0.0117 (inactive).

Consider `COc1cccc(NC(=S)NC(=O)c2c(Cl)c(C)nn2C)c1`, for which the normalised thallium flux (F/F0 slope) was 0.0264 (active).

As to `Cn1c(CCCOc2ccc(Cl)cc2Cl)n[nH]c1=S`, the normalised thallium flux (F/F0 slope) is 0.00558 (inactive).

In the case of `CC1CCCCN1S(=O)(=O)c1ccc(C(=O)Nc2nnc(-c3cccs3)o2)cc1` (stereo unspecified), the normalised thallium flux (F/F0 slope) was 0.0106 (inactive).

As to `CCCCn1c(=S)[nH]c2ncccc2c1=O`, the normalised thallium flux (F/F0 slope) was 0.0429 (active).

Consider `COc1cccc2sc(Nc3nc(C)c(C(C)=O)s3)nc12`, for which the normalised thallium flux (F/F0 slope) was 0.00922 (inactive).

Take `COc1ccccc1N1CCN(C(=O)CSc2ncnc3c2cnn3-c2ccc(C)c(C)c2)CC1`: the normalised thallium flux (F/F0 slope) is 0.00591 (inactive).

For the molecule `CS(=O)(=O)N(CC(=O)N1CCN(c2ccc(F)cc2)CC1)C1CCCCC1`, the normalised thallium flux (F/F0 slope) is 0.00629 (inactive).

Regarding `O=C(NNC(=S)NC(=O)c1cn(-c2ccccc2)nc1-c1ccccc1)c1ccncc1`, the normalised thallium flux (F/F0 slope) is 0.00764 (inactive).

Regarding `CCCCn1c(SCC(=O)NCC2CCCO2)nc2ccc(N3CCOCC3)cc2c1=O` (stereo unspecified), the normalised thallium flux (F/F0 slope) is 0.0177 (inactive).

Turning to `COc1ccccc1-n1cnc2cc(NS(=O)(=O)c3ccccc3)ccc21`, the normalised thallium flux (F/F0 slope) is 0.00507 (inactive).

In the case of `Cc1ccc(-n2ncc3c(Nc4cccc(C(=O)O)c4)ncnc32)cc1`, the normalised thallium flux (F/F0 slope) is 0.00874 (inactive).

With `Cn1c(C(=O)NCCc2ccsc2)cc2c(=O)n(C)c3ccccc3c21`, the normalised thallium flux (F/F0 slope) was 0.00557 (inactive).

As for `Cc1ccc(C)c(NC(=S)NNC(=S)Nc2ccc(C(C)C)cc2)c1`, the normalised thallium flux (F/F0 slope) is 0.0145 (inactive).

Consider `Cc1ccc(OCC(=O)N2CCN(C(=O)c3cccnc3)CC2)cc1`, for which the normalised thallium flux (F/F0 slope) is 0.00886 (inactive).

Consider `O=C(Nc1ccc2oc(-c3ccccc3F)nc2c1)c1ccco1`, for which the normalised thallium flux (F/F0 slope) is 0.0157 (inactive).

In the case of `Cc1cc(C)c2cc(CN(Cc3cccs3)Cc3nnnn3CC3CCCO3)c(=O)[nH]c2c1` (stereo unspecified), the normalised thallium flux (F/F0 slope) is 0.0146 (inactive).

Regarding `Cc1ccc(N=Cc2c(O)n(-c3nccs3)c(=O)c3ccccc23)c(C)c1`, the normalised thallium flux (F/F0 slope) is 0.000176 (active).

For `Cc1cccc(-n2c(SCC(N)=O)nc3c(c2=O)C2(CCCCC2)Cc2ccccc2-3)c1`, the normalised thallium flux (F/F0 slope) was 0.00538 (inactive).

Consider `O=c1c2ccccc2[nH]c(=S)n1CCN1CCC(=C(c2ccc(F)cc2)c2ccc(F)cc2)CC1`, for which the normalised thallium flux (F/F0 slope) is 0.00677 (inactive).

Consider `O=C(Nc1ccn(Cc2ccccc2)n1)c1cccc(F)c1`, for which the normalised thallium flux (F/F0 slope) is 0.00622 (inactive).

As to `COc1ccc(Cl)cc1C(=O)NNC(=S)NC(=O)/C=C/c1ccco1`, the normalised thallium flux (F/F0 slope) is 0.0165 (inactive).

For `O=C(C1CCN(c2nnc(-n3cccc3)s2)CC1)N1CCc2ccccc2C1`, the normalised thallium flux (F/F0 slope) was 0.00728 (inactive).

Consider `Fc1ccc(COc2cccc(-c3n[nH]c(=S)o3)c2)cc1`, for which the normalised thallium flux (F/F0 slope) was 0.0171 (inactive).

Turning to `O=C(Oc1c(-c2ccco2)oc2ccccc2c1=O)c1cccnc1`, the normalised thallium flux (F/F0 slope) was 0.0222 (active).

`Cc1c(C(=O)NC(=S)NCc2cccnc2)oc2ccccc12`: the normalised thallium flux (F/F0 slope) is 0.025 (active).

With `COCCn1c(C)cc(C(=O)CSc2ncnc3sc4c(c23)CCC4)c1C`, the normalised thallium flux (F/F0 slope) was 0.0102 (inactive).

As to `O=C(CSc1ccc(-c2cccs2)nn1)Nc1ccccc1F`, the normalised thallium flux (F/F0 slope) was 0.00973 (inactive).

Turning to `O=C(c1cc(-c2ccc(O)cc2)on1)N1CCCc2ccccc21`, the normalised thallium flux (F/F0 slope) was 0.00967 (inactive).

Regarding `CCCCC(CC)CNC(=O)C(=O)C1C(=O)Nc2ccccc21` (stereo unspecified), the normalised thallium flux (F/F0 slope) was 0.0112 (inactive).

As usually defined, the inhibition is the change of the read-out against control, counted positive when it falls.
